In ChEMBL document CHEMBL1157378, “Role for cell density in antifungal drug resistance in Candida albicans biofilms” (2007):
≈ marks a conversion by molar mass, not a printed value. Calls of active or inactive are those of the source. The rule behind the calls is not given here.

Assays:
Candida albicans [1] = experiment: Inhibition of metabolic activity in Candida albicans SC5314 at 32 ug/ml in presence of 2 ug/ml calcineurin pathway inhibitor FK506; assay type: functional; set-up: scale not given: the % may be the effect or the level left
In short: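 SC5314 fluconazole susceptibility tested with or without FK506. Cell suspension, drug and FK506 volumes set to the final concentrations in 200 µl. Incubation at 37°C for 48 h, then metabolic activity by XTT/menadione at 490 nm.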

Candida albicans [2] = experiment: Antimicrobial activity against Candida albicans GDH2346 dissociated biofilms at cell density of 10^3 cells/ml after 48 hrs by XTT assay; assay type: functional; details: GDH2346, 48 h
In short: (§1)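 Polystyrene-well biofilms (48 h, 37°C) washed, then broken up in 100 µl RPMI by scraping and aspiration. Cells used undiluted (about 2 x 10^8 cells/ml equivalent) or adjusted by A600 against a hemacytometer-calibrated yeast standard curve. Drug exposure at 37°C for 48 h (caspofungin 24 h), then XTT/menadione read at 490 nm.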

Candida albicans [3] = experiment: Antimicrobial activity against Candida albicans SC5314 dissociated biofilms grown on polyvinylchloride catheter surface at cell density of 10^3 cells/ml at 0.25 to 8 ug/ml by XTT assay; assay type: functional, organism-based
In short: (§2)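 1-cm discs of denture acrylic, PVC catheter or silicone elastomer-coated latex catheter, ethylene-oxide sterilised. Seeded with 1 ml of 1 x 10^6 cells/ml, adhesion 90 min at 37°C, washed, grown 48 h at 37°C in RPMI. Biofilm scraped off, set to 1 x 10^3 or 1 x 10^8 cells/ml, exposed to fluconazole, read by XTT at 490 nm.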

Candida albicans [4] = experiment: Antimicrobial activity against Candida albicans GDH2346 dissociated biofilms at cell density of 10^8 cells/ml after 48 hrs by XTT assay; assay type: functional; details: GDH2346, 48 h; in short: as §1
Candida albicans [5] = experiment: Antimicrobial activity against Candida albicans planktonic forms; assay type: functional
In short: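 Yeast grown in YNB/50 mM glucose at room temperature to about 2 x 10^8 cells/ml, washed, and resuspended in MOPS-buffered RPMI 1640. Tested at 2 x 10^3 cells/ml (standard) or at densities from 1 x 10^3 to 1 x 10^8 cells/ml. Incubated with twofold drug dilutions at 37°C for 48 h (caspofungin 24 h). XTT-menadione read-out at 490 nm.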

Candida albicans [6] = experiment: Antimicrobial activity against Candida albicans GDH2346 intact biofilms after 48 hrs by XTT assay; assay type: functional; details: GDH2346, 48 h
In short: (§3)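 Biofilm seeded at 1 x 10^6 cells/ml in RPMI in polystyrene microtiter wells and grown 48 h at 37°C in a moist chamber. Washed once and drug added to the same well (twofold dilutions, 1,024 to 0.0313 µg/ml) for 48 h at 37°C (caspofungin 24 h). Read-out: XTT/menadione reduction at 490 nm.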

Candida albicans [7] = experiment: Antimicrobial activity against Cdr1, Cdr2 and Mdr1 deficient Candida albicans DSY1050 dissociated biofilms at cell density of 10^8 cells/ml after 48 hrs by XTT assay; assay type: functional; details: DSY1050, 48 h; in short: as §1
Candida albicans [8] = experiment: Antimicrobial activity against fluconazole-resistant Candida albicans FH5 dissociated biofilms at cell density of 10^8 cells/ml after 48 hrs by XTT assay; assay type: functional; details: FH5, 48 h; in short: as §1
Candida albicans [9] = experiment: Antimicrobial activity against Candida albicans FH1 at planktonic cell density of 10^8 cells/ml after 48 hrs by XTT assay; assay type: functional; details: FH1, 48 h
In short: (§4)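 YNB-grown yeast (50 mM glucose, room temperature, shaken, to ~2 x 10^8 cells/ml) washed into MOPS-buffered RPMI 1640 with L-glutamine and set to the stated density. Exposed to twofold serial drug dilutions (1,024 to 0.0313 µg/ml) at 37°C, 48 h (caspofungin 24 h), with drug-free controls. Read-out: XTT (0.5 g/liter) plus 1 µM menadione, formazan at 490 nm.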

Candida albicans [10] = experiment: Antimicrobial activity against Candida albicans SC5314 dissociated biofilms grown on polymethylmethacrylate surface at cell density of 10^3 cells/ml at 0.25 to 8 ug/ml by XTT assay; assay type: functional, organism-based; in short: as §2
Candida albicans [11] = experiment: Antimicrobial activity against Cdr1, Cdr2 and Mdr1 deficient Candida albicans DSY1050 at planktonic cell density of 10^3 cells/ml after 48 hrs by XTT assay; assay type: functional; details: DSY1050, 48 h; in short: as §4
Candida albicans [12] = experiment: Antimicrobial activity against Cdr1, Cdr2 and Mdr1 deficient Candida albicans DSY1050 intact biofilms after 48 hrs by XTT assay; assay type: functional; details: DSY1050, 48 h; in short: as §3
Candida albicans [13] = experiment: Antimicrobial activity against Candida albicans SC5314 dissociated biofilms grown on silicone-elastomer coated latex surface at cell density of 10^3 cells/ml at 0.25 to 8 ug/ml by XTT assay; assay type: functional, organism-based; in short: as §2
Candida albicans [14] = experiment: Antimicrobial activity against fluconazole-resistant Candida albicans FH5 dissociated biofilms at cell density of 10^3 cells/ml after 48 hrs by XTT assay; assay type: functional; details: FH5, 48 h; in short: as §1

## OC(Cn1cncn1)(Cn1cncn1)c1ccc(F)cc1F [FLUCONAZOLE]
Candida albicans [1]
  Activity: 17%
Candida albicans [2]
  MIC80: 0.25 µg/mL (≈ 0.816 µM)
Candida albicans [3]
  Activity: Active
Candida albicans [4]
  MIC80: > 64 µg/mL
Candida albicans [5]
  MIC: 2 µg/mL (≈ 6.53 µM)
Candida albicans [6]
  MIC80: > 512 µg/mL
Candida albicans [7]
  MIC80: > 64 µg/mL
Candida albicans [8]
  MIC80: > 512 µg/mL
Candida albicans [9]
  MIC80: > 512 µg/mL
Candida albicans [10]
  Activity: Active
Candida albicans [11]
  MIC80: 0.25 µg/mL (≈ 0.816 µM)
Candida albicans [12]
  MIC80: > 64 µg/mL
Candida albicans [13]
  Activity: Active
Candida albicans [14]
  MIC80: 64 µg/mL (≈ 209 µM)
